Data as given in ChEMBL document CHEMBL1255457, “Determination of an inoculum effect with various cephalosporins among clinical isolates of methicillin-susceptible Staphylococcus aureus” (2010).
Converted amounts (≈) assume the structure as drawn.

Columns and labels:
Assay type in all cases: functional
Staphylococcus aureus [1] = experiment: Antibacterial activity against methicillin-susceptible beta-lactamase positive Staphylococcus aureus using 5x10^5 CFU/ml standard inoculum after 24 hrs by broth microdilution method
How it was run: (§1)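 Clinical MSSA isolates previously typed by Bla (25 type A, 15 type B, 45 type C, 13 blaZ-negative), with TX0117, ATCC 29213 and ATCC 25923 as controls. Broth microdilution per CLSI, read at 24 h. Standard (~5 × 10^5 CFU/ml) or high (~5 × 10^7 CFU/ml) inoculum set by OD, CFU/ml checked at random. MIC90 and geometric mean MIC per group, compared by Mann-Whitney test.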

Staphylococcus aureus [2] = experiment: Antibacterial activity against methicillin-susceptible beta-lactamase negative Staphylococcus aureus using 5x10^5 CFU/ml standard inoculum after 24 hrs by broth microdilution method; how it was run: as §1
Staphylococcus aureus [3] = experiment: Antibacterial activity against methicillin-susceptible beta-lactamase positive Staphylococcus aureus using 5x10^7 CFU/ml high inoculum after 24 hrs by broth microdilution method; how it was run: as §1
Staphylococcus aureus [4] = experiment: Antibacterial activity against methicillin-susceptible beta-lactamase negative Staphylococcus aureus using 5x10^7 CFU/ml high inoculum after 24 hrs by broth microdilution method; how it was run: as §1
Staphylococcus aureus [5] = experiment: Antibacterial activity against methicillin-susceptible Bla-producing Staphylococcus aureus type A using 5x10^5 CFU/ml standard inoculum after 24 hrs by broth microdilution method; how it was run: as §1
Staphylococcus aureus [6] = experiment: Antibacterial activity against methicillin-susceptible Bla-producing Staphylococcus aureus type B using 5x10^5 CFU/ml standard inoculum after 24 hrs by broth microdilution method; how it was run: as §1
Staphylococcus aureus [7] = experiment: Antibacterial activity against methicillin-susceptible Bla-producing Staphylococcus aureus type C using 5x10^5 CFU/ml standard inoculum after 24 hrs by broth microdilution method; how it was run: as §1
Staphylococcus aureus [8] = experiment: Antibacterial activity against methicillin-susceptible Bla-producing Staphylococcus aureus type B using 5x10^7 CFU/ml high inoculum after 24 hrs by broth microdilution method; how it was run: as §1
Staphylococcus aureus [9] = experiment: Antibacterial activity against methicillin-susceptible Bla-producing Staphylococcus aureus type C using 5x10^7 CFU/ml high inoculum after 24 hrs by broth microdilution method; how it was run: as §1
Staphylococcus aureus [10] = experiment: Antibacterial activity against methicillin-susceptible Bla-producing Staphylococcus aureus type A using 5x10^7 CFU/ml high inoculum after 24 hrs by broth microdilution method; how it was run: as §1

| SMILES | MIC (Staphylococcus aureus [1]) | MIC90 (Staphylococcus aureus [1]) | MIC (Staphylococcus aureus [2]) | MIC90 (Staphylococcus aureus [2]) | MIC (Staphylococcus aureus [3]) | MIC90 (Staphylococcus aureus [3]) | MIC (Staphylococcus aureus [4]) | MIC90 (Staphylococcus aureus [4]) | MIC (Staphylococcus aureus [5]) | MIC90 (Staphylococcus aureus [5]) | MIC (Staphylococcus aureus [6]) | MIC90 (Staphylococcus aureus [6]) | MIC (Staphylococcus aureus [7]) | MIC90 (Staphylococcus aureus [7]) | MIC (Staphylococcus aureus [8]) | MIC90 (Staphylococcus aureus [8]) | MIC (Staphylococcus aureus [9]) | MIC90 (Staphylococcus aureus [9]) | MIC (Staphylococcus aureus [10]) | MIC90 (Staphylococcus aureus [10]) |
| --- | --- | --- | --- | --- | --- | --- | --- | --- | --- | --- | --- | --- | --- | --- | --- | --- | --- | --- | --- | --- |
| CC(=O)OCC1=C(C(=O)O)N2C(=O)[C@@H](NC(=O)Cc3cccs3)[C@H]2SC1 [CEPHALOTHIN] | 0.5 µg/mL (≈ 1.26 µM) | 1 µg/mL (≈ 2.52 µM) | 0.3 µg/mL (≈ 0.757 µM) | 0.5 µg/mL (≈ 1.26 µM) | 1.9 µg/mL (≈ 4.79 µM) | 8 µg/mL (≈ 20.2 µM) | 0.3 µg/mL (≈ 0.757 µM) | 0.5 µg/mL (≈ 1.26 µM) | 0.4 µg/mL (≈ 1.01 µM) | 0.5 µg/mL (≈ 1.26 µM) | 0.5 µg/mL (≈ 1.26 µM) | 1 µg/mL (≈ 2.52 µM) | 0.6 µg/mL (≈ 1.51 µM) | 1 µg/mL (≈ 2.52 µM) | 1.3 µg/mL (≈ 3.28 µM) | 4 µg/mL (≈ 10.1 µM) | 3 µg/mL (≈ 7.57 µM) | 8 µg/mL (≈ 20.2 µM) | 2 µg/mL (≈ 5.04 µM) | 8 µg/mL (≈ 20.2 µM) |
| Nc1nc(/C(=N/O)C(=O)N[C@@H]2C(=O)N3C(C(=O)O)=C(/C=C4\CCN([C@@H]5CCNC5)C4=O)CS[C@H]23)ns1 [CEFTOBIPROLE] | 0.4 µg/mL (≈ 0.748 µM) | 0.5 µg/mL (≈ 0.935 µM) | 0.3 µg/mL (≈ 0.561 µM) | 0.5 µg/mL (≈ 0.935 µM) | 0.7 µg/mL (≈ 1.31 µM) | 1 µg/mL (≈ 1.87 µM) | 0.3 µg/mL (≈ 0.561 µM) | 0.5 µg/mL (≈ 0.935 µM) | 0.4 µg/mL (≈ 0.748 µM) | 0.5 µg/mL (≈ 0.935 µM) | 0.5 µg/mL (≈ 0.935 µM) | 0.5 µg/mL (≈ 0.935 µM) | 0.5 µg/mL (≈ 0.935 µM) | 0.5 µg/mL (≈ 0.935 µM) | 0.7 µg/mL (≈ 1.31 µM) | 2 µg/mL (≈ 3.74 µM) | 0.7 µg/mL (≈ 1.31 µM) | 1 µg/mL (≈ 1.87 µM) | 0.7 µg/mL (≈ 1.31 µM) | 1 µg/mL (≈ 1.87 µM) |
| CC1=C(C(=O)O)N2C(=O)[C@@H](NC(=O)[C@H](N)c3ccccc3)[C@H]2SC1 [CEPHALEXIN ANHYDROUS] | 3.9 µg/mL (≈ 11.2 µM) | 4 µg/mL (≈ 11.5 µM) | 2.5 µg/mL (≈ 7.2 µM) | 4 µg/mL (≈ 11.5 µM) | 10.7 µg/mL (≈ 30.8 µM) | 32 µg/mL (≈ 92.1 µM) | 3.1 µg/mL (≈ 8.92 µM) | 4 µg/mL (≈ 11.5 µM) | 4.6 µg/mL (≈ 13.2 µM) | 8 µg/mL (≈ 23 µM) | 3.3 µg/mL (≈ 9.5 µM) | 4 µg/mL (≈ 11.5 µM) | 3.8 µg/mL (≈ 10.9 µM) | 4 µg/mL (≈ 11.5 µM) | 14.7 µg/mL (≈ 42.3 µM) | 64 µg/mL (≈ 184 µM) | 6.6 µg/mL (≈ 19 µM) | 16 µg/mL (≈ 46.1 µM) | 10.6 µg/mL (≈ 30.5 µM) | 32 µg/mL (≈ 92.1 µM) |
| CCOc1ccc2ccccc2c1C(=O)N[C@@H]1C(=O)N2[C@@H]1SC(C)(C)[C@@H]2C(=O)O [NAFCILLIN] | 0.4 µg/mL (≈ 0.965 µM) | 0.5 µg/mL (≈ 1.21 µM) | 0.4 µg/mL (≈ 0.965 µM) | 0.5 µg/mL (≈ 1.21 µM) | 0.7 µg/mL (≈ 1.69 µM) | 1 µg/mL (≈ 2.41 µM) | 0.7 µg/mL (≈ 1.69 µM) | 1 µg/mL (≈ 2.41 µM) | – | – | – | – | – | – | – | – | – | – | – | – |
| CO/N=C(\C(=O)N[C@@H]1C(=O)N2C(C(=O)O)=C(COC(N)=O)CS[C@H]12)c1ccco1 [CEFUROXIME] | – | – | – | – | 1 µg/mL (≈ 2.36 µM) | 1 µg/mL (≈ 2.36 µM) | 1 µg/mL (≈ 2.36 µM) | 1 µg/mL (≈ 2.36 µM) | – | – | – | – | – | – | – | – | – | – | – | – |
| CO/N=C(\C(=O)N[C@@H]1C(=O)N2C(C(=O)O)=C(CSc3nc(=O)c(O)nn3C)CS[C@H]12)c1csc(N)n1 [CEFTRIAXONE] | 2.9 µg/mL (≈ 5.23 µM) | 4 µg/mL (≈ 7.21 µM) | 3.1 µg/mL (≈ 5.59 µM) | 4 µg/mL (≈ 7.21 µM) | 3.4 µg/mL (≈ 6.13 µM) | 4 µg/mL (≈ 7.21 µM) | 3.1 µg/mL (≈ 5.59 µM) | 4 µg/mL (≈ 7.21 µM) | – | – | – | – | – | – | – | – | – | – | – | – |
